Test results taken from ChEMBL document CHEMBL4017519, “Development of (4-Cyanophenyl)glycine Derivatives as Reversible Inhibitors of Lysine Specific Demethylase 1” (J Med Chem, 2017).
Active and inactive are the calls of the source. The rule behind the calls is not given here.

Key:
THP-1 [1] = assay: Anticlonogenic activity against human THP1 cells at 10 uM after 7 days; assay type: functional, cell-based
[2] = molecular target: Voltage-gated inwardly rectifying potassium channel KCNH2 (Homo sapiens, UniProt Q12809); assay: Inhibition of human hERG by patch clamp method
[3] = molecular target: T1, Lysine-specific histone demethylase 1A (Homo sapiens, UniProt O60341); assay: Inhibition of LSD1 in human THP1 cells assessed as induction of CD86 expression after 48 hrs by flow cytometric analysis; assay type: cell-based
MV4-11 = assay: Anticlonogenic activity against human MV4-11 cells at 10 uM after 7 days; assay type: functional, cell-based
[4] = Apparent permeability across apical to basolateral side in human Caco2 cells; assay type: ADME, cell-based; settings: Caco-2
Liver = assay: Intrinsic clearance in mouse liver microsomes assessed per […]; assay type: ADME, microsome
THP-1 [5] = assay: Induction of apoptosis in human THP1 cells at 10 uM after 4 days by Annexin V-perCP EF710/7AAD double staining based FACS analysis; assay type: functional, cell-based
Procedure, shortened: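 THP-1 cells in liquid culture with 10 μM compound or vehicle for 4 days, then stained with an Annexin V/7-AAD kit per manufacturer and analysed by flow cytometry. Early apoptotic = Annexin V-pos/7-AAD-neg; apoptotic = Annexin V-pos/7-AAD-pos. One-way ANOVA with Dunnett's tests.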

[6] = Half life in mouse liver microsomes; assay type: ADME, microsome
[7] = molecular target: T1, Lysine-specific histone demethylase 1A; assay: Binding affinity to LSD1 (unknown origin) by SPR analysis
[8] = molecular target: T1, Lysine-specific histone demethylase 1A; assay: Inhibition of N-terminal truncated human LSD1 (151 to 852 residues) expressed in Escherichia coli after 30 mins using histone H3(1-21)K4(Me1) biotin peptide as substrate by TR-FRET assay
[9] = Efflux ratio of apparent permeability in human Caco2 cells; assay type: ADME, cell-based; settings: Caco-2
Homo sapiens = organism: Homo sapiens; assay: Selectivity ratio of IC50 for human ERG to IC50 for N-terminal truncated human LSD1 (151 to 852 residues) expressed in Escherichia coli
[10] = molecular target: T1, Lysine-specific histone demethylase 1A; assay: Inhibition of LSD1 in human THP1 cells assessed as induction of CD86 expression at 50 uM after 48 hrs by flow cytometric analysis; assay type: cell-based
Procedure, shortened: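 THP-1 AML cells grown in RPMI with 10% FBS and 2 mM L-glutamine, exposed to compound or DMSO vehicle at 50 μM for 48 h at 1×10^5 cells/ml. Cells were pelleted and stained with CD86-PerCP EF710 antibody in phenol red-free RPMI with 5 mM EDTA and 2% BSA for 10 min at 4 °C, then washed and analysed by flow cytometry.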

[11] = molecular target: T1, Lysine-specific histone demethylase 1A; assay: Competitive binding affinity to LSD1 (unknown origin) in presence of tranylcypromine

Voltage-gated inwardly rectifying potassium channel KCNH2, sequence (Q12809 whole entry): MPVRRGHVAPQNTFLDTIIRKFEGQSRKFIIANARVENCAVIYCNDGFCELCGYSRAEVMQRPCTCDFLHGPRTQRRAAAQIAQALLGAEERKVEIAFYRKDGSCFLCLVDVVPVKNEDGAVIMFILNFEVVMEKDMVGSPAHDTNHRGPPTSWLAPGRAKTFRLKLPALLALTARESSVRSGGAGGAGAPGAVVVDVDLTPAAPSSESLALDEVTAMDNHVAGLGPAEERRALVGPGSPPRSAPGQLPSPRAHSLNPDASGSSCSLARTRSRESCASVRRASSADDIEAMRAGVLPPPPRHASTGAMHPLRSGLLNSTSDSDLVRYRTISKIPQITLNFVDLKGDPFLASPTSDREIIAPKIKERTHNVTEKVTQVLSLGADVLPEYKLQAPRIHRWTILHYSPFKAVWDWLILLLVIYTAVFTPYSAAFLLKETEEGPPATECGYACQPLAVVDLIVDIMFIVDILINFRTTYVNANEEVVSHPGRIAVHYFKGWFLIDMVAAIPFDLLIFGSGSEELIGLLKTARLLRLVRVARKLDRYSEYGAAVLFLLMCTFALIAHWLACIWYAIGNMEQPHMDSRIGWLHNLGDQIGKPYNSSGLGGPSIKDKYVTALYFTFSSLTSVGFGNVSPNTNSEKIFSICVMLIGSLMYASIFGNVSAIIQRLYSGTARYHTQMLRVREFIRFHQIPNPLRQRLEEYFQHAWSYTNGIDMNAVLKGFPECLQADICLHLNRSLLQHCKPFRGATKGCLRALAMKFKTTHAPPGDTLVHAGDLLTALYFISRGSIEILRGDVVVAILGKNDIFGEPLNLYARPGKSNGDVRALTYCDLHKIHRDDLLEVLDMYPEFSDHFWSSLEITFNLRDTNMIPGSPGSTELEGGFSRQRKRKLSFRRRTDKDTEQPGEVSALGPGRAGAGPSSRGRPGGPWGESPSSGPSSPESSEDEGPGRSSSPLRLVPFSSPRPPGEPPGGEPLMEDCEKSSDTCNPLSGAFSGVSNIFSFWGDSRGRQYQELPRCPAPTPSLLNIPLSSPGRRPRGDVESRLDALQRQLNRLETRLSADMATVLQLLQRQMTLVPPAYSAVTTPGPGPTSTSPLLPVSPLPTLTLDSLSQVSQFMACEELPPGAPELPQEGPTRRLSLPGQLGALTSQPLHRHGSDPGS

Kd [7]	IC50 [8]	SMILES	also measured
9500 nM	–	CC(=O)Nc1ccc(S(=O)(=O)Nc2ccc(C#N)cc2)cc1	–
2900 nM	7500 nM	CNC1CCN(C(=O)CN(c2ccc(C#N)cc2)S(=O)(=O)c2ccc(C)cc2)CC1	–
> 100000 nM	> 30000 nM	COc1cc(N(CC(=O)N2CCC(N)CC2)S(=O)(=O)c2ccc3c(c2)CCN3C(C)=O)ccc1-n1nc(C)cc1C	–
10300 nM	24300 nM	Cc1ccc(S(=O)(=O)N(CC(=O)N2CCC[C@H](N)C2)c2ccc(C#N)cc2)cc1	–
4500 nM	13900 nM	Cc1ccc(S(=O)(=O)N(CC(=O)N2CCC[C@@H](N)C2)c2ccc(C#N)cc2)cc1	–
2500 nM	5200 nM	Cc1ccc(S(=O)(=O)N(CC(=O)N2CCC(C)(N)CC2)c2ccc(C#N)cc2)cc1	–
> 100000 nM	1600 nM	COc1cc(NS(=O)(=O)c2ccc3c(c2)CCN3C(C)=O)ccc1-n1nc(C)cc1C	–
–	40000 nM	COc1cc(NS(=O)(=O)c2ccccc2)ccc1-n1nc(C)cc1C	–
2900 nM	12600 nM	Cc1ccc(S(=O)(=O)N(CC(=O)N2CCC(N(C)C)CC2)c2ccc(C#N)cc2)cc1	–
90000 nM	> 150000 nM	Cc1ccc(S(=O)(=O)N(CC(=O)Nc2cccnc2)c2ccc(C#N)cc2)cc1	–
–	430 nM	COc1cc(NS(=O)(=O)c2ccc3c(c2)cc(C)c(=O)n3C)ccc1-n1nc(C)cc1C	inhibition [10]: inactive; Activity [11]: inactive
9600 nM	30000 nM	Cn1cc2cc(N(CC(=O)N3CCC[C@@H](N)C3)S(=O)(=O)c3ccc(C#N)cc3)ccc2n1	–
2400 nM	5200 nM	CC(=O)N1CCc2cc(S(=O)(=O)N(CC(=O)N3CCC[C@@H](N)C3)c3ccc(C#N)cc3)ccc21	–

Further lines, the molecule ahead of its results:

SMILES	Kd [7]	IC50 [8]	also measured
Cc1ccc(-c2ncc(OC[C@H]3CCNC3)cc2-c2ccc(C#N)cc2)cc1	9 nM	–	Activity (THP-1 [1]): Active; IC50 [2]: 3200 nM; EC50 [3]: 300 nM; Activity (MV4-11): Active; Papp A→B [4]: 5.6 ×10⁻⁶ cm/s; CLint (Liver): 3.43 µL/min; Activity (THP-1 [5]): Active; half-life [6]: 6.73 h
N#Cc1ccc(N(CC(=O)N2CCC(CN)CC2)Cc2ccc(F)cc2)cc1	460 nM	1300 nM	–
Cc1ccc(S(=O)(=O)N(CC(=O)N[C@@H]2CN3CCC2CC3)c2ccc(C#N)cc2)cc1	3500 nM	14200 nM	–
CC(=O)N1CCc2cc(S(=O)(=O)N(CC(=O)N3CCC(N)CC3)c3ccc(C#N)cc3)ccc21	1800 nM	4400 nM	–
Cn1ncc2cc(CN(CC(=O)N3CCC(N)CC3)c3ccc(C#N)cc3)ccc21	140 nM	620 nM	–
Cc1ccc(S(=O)(=O)N(CC(=O)N2CC[C@@H](N)C2)c2ccc(C#N)cc2)cc1	3200 nM	16400 nM	–
Cc1ccc(S(=O)(=O)N(CC(=O)N[C@H]2CN3CCC2CC3)c2ccc(C#N)cc2)cc1	3600 nM	11900 nM	–
COc1ccc(CN(CC(=O)N2CCC(F)(CN)CC2)c2ccc(C#N)cc2)cc1F	230 nM	990 nM	–
COc1ccc(CN(CC(=O)N2CCC(CN)CC2)c2ccc(C#N)cc2)cc1F	58 nM	210 nM	IC50 [2]: 12400 nM; EC50 [3]: 4100 nM; Papp A→B [4]: 0.26 ×10⁻⁶ cm/s; CLint (Liver): 4.5 µL/min; efflux ratio [9]: 58; half-life [6]: 5.08 h
Cc1ccc(S(=O)(=O)N(CC(=O)NC2CCNCC2)c2ccc(C#N)cc2)cc1	6500 nM	15600 nM	–
COc1ccc(CN(CC(=O)N2CCC3(CC2)CNC3)c2ccc(C#N)cc2)cc1F	32 nM	83 nM	Activity (THP-1 [1]): Active; IC50 [2]: 20100 nM; EC50 [3]: 670 nM; Activity (MV4-11): Active; Papp A→B [4]: 0.09 ×10⁻⁶ cm/s; CLint (Liver): < 1 µL/min; efflux ratio [9]: 58; Ratio IC50 (Homo sapiens): 30; Activity (THP-1 [5]): Active; half-life [6]: > 16.7 h
N#Cc1ccc(N(CC(=O)N2CCC(N)CC2)Cc2ccccc2)cc1	1100 nM	4100 nM	–
N#Cc1ccc(N(CC(=O)N2CCC(CN)CC2)Cc2cccc(C(N)=O)c2)cc1	420 nM	1000 nM	–
N#Cc1ccc(N(CC(=O)N2CCC(N)CC2)Cc2ccc(C#N)c(F)c2)cc1	1900 nM	5500 nM	–
Cc1ccc(S(=O)(=O)N(CC(=O)N2CCC(N)CC2)c2ccc(C#N)cc2)cc1	2600 nM	7600 nM	–
Cc1ccc(CN(CC(=O)N2CCC(N)CC2)c2ccc(C#N)cc2)cc1	430 nM	1300 nM	–
Cc1ccc(CN(CC(=O)N2CCC(CN)CC2)c2ccc(C#N)cc2)cc1	110 nM	290 nM	–
Cc1ccc(S(=O)(=O)N(CC(=O)N2CC[C@H](N)C2)c2ccc(C#N)cc2)cc1	4700 nM	22700 nM	–
COc1ccc(CN(CC(=O)N2CCC(N)CC2)c2ccc(C#N)cc2)cc1F	190 nM	810 nM	Papp A→B [4]: 0.44 ×10⁻⁶ cm/s; CLint (Liver): 3.6 µL/min; half-life [6]: 6.42 h
N#Cc1ccc(N(CC(=O)N2CCC(CN)CC2)Cc2ccc(Cl)cc2)cc1	290 nM	400 nM	–
Cc1ccc(S(=O)(=O)N(CC(=O)N2C[C@@H]3C[C@H]2CN3)c2ccc(C#N)cc2)cc1	2400 nM	13100 nM	–
N#Cc1ccc(N(CC(=O)N2CCC(CN)CC2)Cc2ccc(C(N)=O)cc2)cc1	490 nM	830 nM	–
